≈ marks a conversion by molar mass, not a printed value. Calls of active or inactive are those of the source. The rule behind the calls is not given here.
What was measured:
[1] = system: Acinetobacter baumannii ATCC 19606 = CIP 70.34 = JCM 6841; test: Binding affinity to Acinetobacter baumannii 2208 ATCC 19606 FabI by SPR assay
Staphylococcus aureus [2] = test: Antibacterial activity against Staphylococcus aureus Newman by microbroth dilution method; type: functional
How it was run: (§1)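 Microbroth dilution MIC; each value is the mean of at least two runs, within two-fold experimental uncertainty.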

Acinetobacter baumannii [3] = test: Synergistic antibacterial activity against MDR Acinetobacter baumannii ATCC BAA-1605 assessed as fractional inhibitory concentration in presence of colistin by checkerboard method; type: functional
[4] = biological target: T1, Enoyl-[acyl-carrier-protein] reductase [NADPH] FabI (Staphylococcus aureus, UniProt Q6GI75); test: Competitive inhibition of Staphylococcus aureus subsp. aureus Rosenbach ATCC 43300 FabI using crotonyl-CoA as substrate in presence of NADPH/NADH after 10 mins by fluorescence assay
T1 sequence (Q6GI75 whole entry): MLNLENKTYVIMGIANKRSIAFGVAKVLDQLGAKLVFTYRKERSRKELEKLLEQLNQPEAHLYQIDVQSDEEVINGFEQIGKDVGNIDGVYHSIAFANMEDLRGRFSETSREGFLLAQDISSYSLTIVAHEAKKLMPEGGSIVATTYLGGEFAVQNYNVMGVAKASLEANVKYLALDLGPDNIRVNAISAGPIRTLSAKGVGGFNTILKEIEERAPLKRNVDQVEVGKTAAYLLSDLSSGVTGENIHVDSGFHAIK

HepG2 [5] = test: Cytotoxicity against human HepG2 cells assessed as reduction in cell viability after 24 hrs in presence of 0.5% FBS by MTT assay; type: cell-based; conditions: HepG2, 24 h
How it was run: (§2)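 HepG2 cells in EMEM with either 10% FBS or 0.5% FBS plus 10% Cell-Ess serum replacement. Seeded at 25,000 cells/well and incubated overnight at 37 °C, 5% CO2. Treated 24 h at 100–3 μg/mL, with matched DMSO controls. MTT added for 2 h, formazan extracted in DMSO, absorbance read at 570 nm. Run in duplicate; IC50 taken from the viability plot against the DMSO control.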

Staphylococcus aureus [6] = test: Antibacterial activity against Staphylococcus aureus RN4220 over-expressing FabI by microbroth dilution method; type: functional
How it was run: (§3)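 Broth microdilution MIC; reported value is mean of at least two runs, within two-fold experimental uncertainty.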

Staphylococcus aureus [7] = test: Antibacterial activity against methicillin-resistant Staphylococcus aureus subsp. aureus Rosenbach ATCC 43300 by microbroth dilution method; type: functional; how it was run: as §3
Acinetobacter baumannii [8] = test: Synergistic antibacterial activity against MDR Acinetobacter baumannii ATCC BAA-1605 assessed as colistin MIC by checkerboard method; type: functional
Escherichia coli [9] = test: Antibacterial activity against Escherichia coli BW25113 harboring TolC deletion mutant by microbroth dilution method; type: functional; how it was run: as §3
Acinetobacter baumannii [10] = test: Synergistic antibacterial activity against Acinetobacter baumannii 2208 ATCC 19606 assessed as fractional inhibitory concentration in presence of colistin by checkerboard method; type: functional, ATCC 19606 = CIP 70.34 = JCM 6841 2208
Acinetobacter baumannii [11] = test: Synergistic antibacterial activity against Acinetobacter baumannii 2208 ATCC 19606 assessed as colistin MIC by checkerboard method; type: functional; conditions: ATCC 19606 = CIP 70.34 = JCM 6841 2208
HepG2 [12] = test: Cytotoxicity against human HepG2 cells assessed as reduction in cell viability after 24 hrs in presence of 10% FBS by MTT assay; type: cell-based; conditions: HepG2, 24 h; how it was run: as §2
Staphylococcus aureus [13] = test: Selectivity ratio of MIC for Staphylococcus aureus RN4220 over-expressing FabI to MIC for Staphylococcus aureus RN4220; type: functional
Acinetobacter baumannii [14] = test: Antibacterial activity against Acinetobacter baumannii 2208 ATCC 19606 by microbroth dilution method; type: functional; conditions: ATCC 19606 = CIP 70.34 = JCM 6841 2208; how it was run: as §1
Acinetobacter baumannii [15] = test: Synergistic antibacterial activity against MDR Acinetobacter baumannii ATCC BAA-1605 assessed as fold reduction in colistin MIC by checkerboard method; type: functional
Acinetobacter baumannii [16] = test: Synergistic antibacterial activity against MDR Acinetobacter baumannii ATCC BAA-1605 in presence of colistin by checkerboard method; type: functional
How it was run: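 Checkerboard broth dilution in tryptic soy broth. Colistin 4 to 0.03 μg/mL against analog 100 to 0.19 μg/mL, crossed. Clear wells scored. ΣFIC = C/MIC(compound) + C/MIC(partner); <0.5 synergy, 0.5–2 indifference, >2 antagonism.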

[17] = Inhibition of Acinetobacter baumannii 2208 ATCC 19606 FabI using crotonyl-CoA as substrate in presence of NADPH/NADH after 10 mins by fluorescence assay; set-up: species or system Acinetobacter baumannii ATCC 19606 = CIP 70.34 = JCM 6841
How it was run: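 AbFabI, 200 nM, in 50 mM MES/100 mM NaCl with 200 μM NADH, 0.1 mg/mL BSA and 0.01% triton. Reaction started with 300 μM crotonyl-CoA. NADH fluorescence read at 340/460 nm. Compounds tested at 0.4 nM–200 μM. Initial 10-min slopes were compared with a DMSO no-compound control. At least two independent experiments, each in duplicate; two-fold uncertainty.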

[18] = biological target: T2, Enoyl-[acyl-carrier-protein] reductase [NADPH] FabI (Staphylococcus aureus) (UniProt Q6GI75); test: Binding affinity to Staphylococcus aureus subsp. aureus Rosenbach ATCC 43300 FabI by SPR assay
T2 sequence (whole entry): T1 sequence (Q6GI75 whole entry)

Acinetobacter baumannii [19] = test: Synergistic antibacterial activity against Acinetobacter baumannii 2208 ATCC 19606 in presence of colistin by checkerboard method; type: functional; conditions: ATCC 19606 = CIP 70.34 = JCM 6841 2208
[20] = Competitive inhibition of Acinetobacter baumannii 2208 ATCC 19606 FabI using crotonyl-CoA as substrate in presence of NADPH/NADH after 10 mins by fluorescence assay; set-up: species or system Acinetobacter baumannii ATCC 19606 = CIP 70.34 = JCM 6841
Escherichia coli [21] = test: Antibacterial activity against Escherichia coli BW25113 mutant by microbroth dilution method; type: functional; how it was run: as §3
Acinetobacter baumannii [22] = test: Synergistic antibacterial activity against Acinetobacter baumannii 2208 ATCC 19606 assessed as polymixin B MIC by checkerboard method; type: functional; conditions: ATCC 19606 = CIP 70.34 = JCM 6841 2208
[23] = Selectivity index, ratio for IC50 for human HepG2 cells to MIC for methicillin-resistant Staphylococcus aureus subsp. aureus Rosenbach ATCC 43300; type: toxicity
[24] = Selectivity index, ratio for IC50 for human HepG2 cells to MIC for Staphylococcus aureus RN4220; type: toxicity; conditions: read-out: Selectivity Index
Acinetobacter baumannii [25] = test: Synergistic antibacterial activity against Acinetobacter baumannii 2208 ATCC 19606 in presence of polymixin B by checkerboard method; type: functional; conditions: ATCC 19606 = CIP 70.34 = JCM 6841 2208
[26] = Selectivity index, ratio for IC50 for human HepG2 cells to MIC for Staphylococcus aureus RN4220 over-expressing FabI; type: toxicity
Acinetobacter baumannii [27] = test: Synergistic antibacterial activity against Acinetobacter baumannii 2208 ATCC 19606 assessed as fractional inhibitory concentration in presence of polymixin B by checkerboard method; type: functional, ATCC 19606 = CIP 70.34 = JCM 6841 2208
Staphylococcus aureus [28] = test: Antibacterial activity against Staphylococcus aureus RN4220 by microbroth dilution method; type: functional; how it was run: as §3
[29] = Protein binding in rat serum; type: ADME, cell-free; conditions: read-out: PB (converted)
[30] = Protein binding in mouse serum; type: ADME, cell-free; conditions: read-out: PB (converted)
[31] = Protein binding in human serum; type: ADME, cell-free; conditions: read-out: PB (converted)
[32] = Protein binding in dog serum; type: ADME, cell-free, Canis lupus familiaris; conditions: read-out: PB (converted)

SMILES	Activity [1]	MIC (Staphylococcus aureus [2]) [µM]	FIC (Acinetobacter baumannii [3])	Ki [4] [nM]	IC50 (HepG2 [5]) [µg/mL]	MIC (Staphylococcus aureus [6]) [µg/mL]	MIC (Staphylococcus aureus [7]) [µg/mL]	MIC (Acinetobacter baumannii [8]) [µg/mL]	MIC (Escherichia coli [9]) [µg/mL]	FIC (Acinetobacter baumannii [10])	MIC (Acinetobacter baumannii [11]) [µg/mL]	IC50 (HepG2 [12]) [µg/mL]	Selectivity ratio (Staphylococcus aureus [13])	MIC (Acinetobacter baumannii [14]) [µg/mL]	fold change (FC) (Acinetobacter baumannii [15])	IC50 [17] [nM]	Activity [18]	MIC (Acinetobacter baumannii [19]) [µg/mL]	Ki [20] [nM]	MIC (Escherichia coli [21]) [µg/mL]	other results
O=C(Cc1ccccc1Cl)N1CCC(c2ccc3c(c2)OCO3)C1 (racemic)	Active	18.2 (≈ 6.26 µg/mL)	0.31	900	46	> 200	25 (≈ 72.7 µM)	0.78	25 (≈ 72.7 µM)	0.28	0.78	64	>4	> 200	10	7800	Active	6.25	3900		MIC (Acinetobacter baumannii [16]): 12.5 µg/mL
COc1ccccc1C1CCN(C(=O)Cc2c(F)cccc2F)C1 (racemic)	Active	151 (≈ 50 µg/mL)		2100	65		> 200			0.38	0.19	279		> 200		3000	Active	50	1500	> 200	
COc1ccccc1C1CCN(C(=O)/C=C/c2ccc(NC(C)=O)nc2)C1 (racemic)	Active	34.2 (≈ 12.5 µg/mL)	0.31	1300	138			0.78	0.75 (≈ 2.05 µM)		0.39	219	4	> 200	10	420	Active	25	200		MIC (Acinetobacter baumannii [22]): 15 µg/mL; Selectivity ratio [23]: 8.8; Selectivity ratio [24]: > 10; MIC (Acinetobacter baumannii [25]): 50 µg/mL; MIC (Acinetobacter baumannii [16]): 12.5 µg/mL; Selectivity ratio [26]: 4.4; FIC (Acinetobacter baumannii [27]): 0.37
O=C(Cc1ccccc1Cl)N1CCC(c2ccccn2)C1 (racemic)	Active	166 (≈ 50 µg/mL)		6800		200 (≈ 665 µM)	200 (≈ 665 µM)			0.5	0.39			> 200	10	30700	Active	50	15400	> 200	MIC (Staphylococcus aureus [28]): 100 µg/mL (≈ 332 µM)
O=C(Cc1cccc(F)c1F)N1CCC(c2ccccc2)C1 (racemic)	Active	166 (≈ 50 µg/mL)		2700	68	200 (≈ 664 µM)	100 (≈ 332 µM)			0.25	0.19	125		> 200		9300	Active	25	4700	> 200	MIC (Staphylococcus aureus [28]): 50 µg/mL (≈ 166 µM)
Cc1c(CN(C)C(=O)/C=C/c2cnc3c(c2)CCC(=O)N3)oc2ccccc12 [AFN-1252]																					fraction unbound [29]: 0.05; fraction unbound [30]: 0.05; fraction unbound [31]: 0.05; fraction unbound [32]: 0.05
